Source: PubChem BioAssay (Broad Institute)
Cneo AK release – causes C. neoformans cell lysis. adenylate kinase release luminescence, 4 h; normalised: neutral wells 0, clomiphene wells 100. lysis activity, % at 15 µM. 360,000 compounds, 0.2% hits;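 active = mean lysis activity across replicates of at least 80%, whatever share of replicates individually reach that level; inactive = mean lysis activity below 80%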
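Material – Cryptococcus neoformans yeast cells · Quantity – 5 × 10^6 yeast cells/mL · Buffer or medium – YPD medium · Compound – single dose · Timing – 4 h static compound exposure, 37 °C, read 1 h post-reagent · Signal – adenylate kinase release luminescence · Read-out basis – lysis from increased AK signal · Benchmarks – Clomiphene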
PGC1a acetyl inh – modulators of PGC1a acetylation; U2OS PGC1a acetylation, AlphaScreen anti-acetyl-lysine; with virally co-expressed GCN5 acetyltransferase; inhibition, % at 15.6 µM; 350,000 compounds, 0.17% hits; AID 651687;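 active = every replicate shows inhibition of at least 40%; inconclusive = mean inhibition at least 40% but some replicate below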
MITF act – activators of MITF-driven TRPM1 promoter activity in SK-MEL-5 cells; AID 588334; 300,000 compounds, 0.75% hits; activation, % at 12.5 µM; SK-MEL-5 TRPM1-promoter luciferase, 24 h; % of positive control, neutral wells = 0;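 active = mean activation of at least 80% with every replicate also reaching 80%; inconclusive = mean reaches 80% but some replicate falls short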
Wnt bcat act – activates Wnt/beta-catenin signaling in a reporter cell assay; activator, plate reader; activation, % at 9.35 µM; 300,000 compounds, 1.2% hits; in the data active = activation above about 30%, passing the limit was not always enough; inconclusive = no clear call, values can overlap the other calls
Numbers stand for hits; 0 = inactive; ? = inconclusive; - = no result given. Shown are actives, neighbours in structure and some others; about 1.5% of the full set was active somewhere.

SMILES	Cneo AK release	PGC1a acetyl inh	MITF act	Wnt bcat act
CC(=O)Nc1cc2nn(-c3ccccc3)nc2cc1C	0	0	0	0
O=C(Oc1ccc(-c2cnc3ccccc3n2)cc1)c1ccc(Br)o1	0	0	0	33.8
COCC(=O)Nc1c(C(=O)Nc2ccc3c(c2)OCCO3)oc2ccccc12	0	0	91.6	0
Fc1ccc(-c2nc3ccccc3[nH]2)cc1	-	0	0	58
COc1ccc(-n2ncc3c(NCc4ccco4)ncnc32)cc1	0	-	-	-
C/C=C/c1ccc([C@@H]2[C@@H](CO)N3CCCCN(C(=O)Nc4ccc(OC)cc4)C[C@H]23)cc1	102.4	0	-	-
Cc1ccc(C(=O)NC2=NCCS2)cc1	-	-	-	49.7
O=C(N[C@H]1CC[C@H](CCNS(=O)(=O)c2ccc(F)cc2)O[C@H]1CO)c1cnccn1	0	0	-	-
CN1CCN(C(=O)c2ccc(-c3cccs3)s2)CC1	0	0	-	36.0
CCOCC(=O)Nc1c(C(=O)Nc2ccc3c(c2)OCCO3)oc2ccccc12	-	0	95	0
COc1ccc2cc(-c3ccsc3)ncc2c1	0	-	0	41
Cc1ccccc1Nc1nc(N)c2ccccc2n1	0	0	0	40
CN(C)/C=C/C(=O)c1ccc(Cl)cc1	0	0	-	0
Nc1nc(N2CCN(C(=O)c3ccco3)CC2)nc2ccc(Br)cc12	-	0	105	-
CC(=NC1CCCCC1)c1ccc(O)cc1O	0	-	-	0
CN1C[C@@H]2[C@H](c3ccccc31)[C@H](CO)N2C(=O)CN1CCOCC1	0	0	-	-
CCCN1C[C@H](C)[C@H](OC)CN(C)C(=O)c2cc(NC(=O)NC3CCCCC3)ccc2OC[C@H]1C	0	-	-	-
COc1cccc(Nc2nc(-c3sc(C)nc3C)cs2)c1	0	-	-	0
Cc1cccnc1NC(N)=S	-	-	0	0
CO[C@H]1CN(C)C(=O)c2ccc(NC(=O)C3CCOCC3)cc2OC[C@@H](C)N(C(C)=O)C[C@H]1C	0	0	-	-
COc1ccc(OC)c(NC(=O)COC(=O)c2n[nH]c3ccccc23)c1	0	0	0	0
Brc1ccc(OCc2cn3ccccc3n2)cc1	-	-	92.9	0
COc1ccc(NC(=O)Nc2ccc3c(c2)CC(=O)N([C@@H](C)CO)C[C@@H](C)[C@@H](CN(C)S(=O)(=O)c2cn(C)cn2)O3)cc1	0	0	-	-
Cc1c(C(=O)Nc2nnc(C3CC3)s2)oc2ccccc12	0	-	0	45.1
O=C(Nc1ccc(-c2cn3ccsc3n2)cc1)C1CC1	0	0	0	42
SMILES	Cneo AK release	PGC1a acetyl inh	MITF act	Wnt bcat act
CCOC(=O)c1cc(-c2ccccc2)nn1Cc1cc(C)no1	0	0	87	0
COc1ccc(NC(=O)Nc2ccc3c(c2)CC(=O)N([C@H](C)CO)C[C@@H](C)[C@H](CN(C)S(=O)(=O)c2cccs2)O3)cc1	0	0	-	-
Cc1noc(C)c1NC(=O)N(C)C[C@@H]1OCCCC[C@H](C)Oc2ccc(NS(=O)(=O)c3ccc(Cl)cc3)cc2C(=O)N([C@H](C)CO)C[C@@H]1C	0	0	-	-
C[C@@H]1CN([C@@H](C)CO)C(=O)c2cc(C#CCN(C)C)cnc2O[C@H]1CN(C)C(=O)CCN1CCCCC1	0	0	-	-
Cc1ccccc1C(=O)O/N=C(\N)c1ccncc1	-	-	0	40.1
COc1ccc(C(=O)CSc2ccccc2C(=O)O)cc1	-	0	0	43.5
C[C@@H]1CN([C@H](C)CO)C(=O)c2cc(NC(=O)Nc3ccc(C(F)(F)F)cc3)ccc2O[C@@H](C)CCCCO[C@H]1CN(C)Cc1ccc2c(c1)OCO2	0	0	-	-
CCn1cnc2c(NCCc3cccnc3)nc(C#N)nc21	0	0	0	0
C[C@@H]1CCCCO[C@H](CN(C)Cc2ccc(C(F)(F)F)cc2)[C@@H](C)CN([C@H](C)CO)C(=O)c2cc(NC(=O)CCCCCC(=O)Nc3ccccc3N)ccc2O1	-	0	-	-
CO[C@@H]1CN(C)C(=O)c2ccc(NS(C)(=O)=O)cc2OC[C@H](C)N(Cc2cncnc2)C[C@H]1C	0	0	-	-
COc1ccc(NC(=O)c2oc3ccccc3c2NC(=O)C2CCCO2)cc1OC (configuration not stated)	0	0	0	0
N#C[C@H]1[C@@H](c2ccc(C#CC3CCCCC3)cc2)[C@H](CO)N1C(=O)Cc1ccccn1	0	0	-	-
COc1cc(OC)c2c(=O)cc(-c3ccccc3)oc2c1	0	0	0	52.3
O=C(NC1=NCCS1)c1ccc(C(F)(F)F)cc1	0	0	87.2	0
O=C(OCCOc1ccccc1)c1n[nH]c2ccccc12	0	0	106	38
CC(C)(C)C(=O)c1cnc(Nc2ccccc2Cl)s1	0	0	143.9	-
Cc1ccc(NC(=O)CN2CCCC2c2cccn2C)c(Br)c1 (configuration not stated)	0	0	109	0
COc1cc(NC(=O)C(C)C)ccc1NC(=O)c1cc2ccccc2o1	0	0	84	0
CCOc1ccc(NC(=O)CCCCn2c(=O)[nH]c3ccsc3c2=O)cc1	0	0	0	37
Cc1ccc(S(=O)(=O)N2C[C@H](O)COC[C@H]3O[C@@H](CC(=O)NCc4ccc5c(c4)OCO5)CC[C@@H]32)cc1	0	0	-	-
O=C(Nc1ccc2c(c1)oc1ccccc12)c1ccncc1	0	0	-	?
c1ccc(Nc2nc(-c3ccccn3)cs2)cc1	0	0	0	40
N#C/C(=C/c1ccc(N2CCOCC2)o1)C(=O)Nc1ccccc1	0	-	0	50.3
Cc1onc(-c2c(Cl)cccc2Cl)c1NC(=O)NC1CCSC1 (configuration not stated)	0	0	-	34
CC(=O)c1cccc(NC(=S)NC(=O)c2ccccc2C)c1	-	0	0	0
SMILES	Cneo AK release	PGC1a acetyl inh	MITF act	Wnt bcat act
O=C(Nc1ccc2nc(-c3cccs3)[nH]c2c1)c1ccco1	0	0	102.5	-
COc1ccccc1Nc1nc(N)nc(-c2oc3ccccc3c2C)n1	0	0	-	-
C[C@H]1CN([C@@H](C)CO)C(=O)Cc2cc(NC(=O)C3CC3)ccc2O[C@H]1CN(C)Cc1ccc(-c2ccccc2)cc1	112.0	0	-	-
CN(C)CC(=O)N1CC(=O)N2[C@@H](CO)[C@H](c3ccc(/C=C/c4ccccc4)cc3)[C@@H]2C1	-	0	-	-
COc1ccc(NC(=O)c2cc3ccccc3o2)cn1	0	0	104	43
CCC(=O)N1C[C@H](C)[C@@H](OC)CN(C)C(=O)c2ccc(NC(=O)c3ccccc3)cc2OC[C@H]1C	0	0	-	-
Clc1cc(Cl)c(OCc2nc(-c3ccccn3)no2)cc1Cl	0	0	-	51
COc1cccc(-c2nc(-c3cccs3)no2)c1	-	0	0	0
COc1ccc(S(=O)(=O)N(C)C[C@H]2Oc3ccc(NC(=O)CCCN(C)C)cc3CC(=O)N([C@H](C)CO)C[C@@H]2C)cc1	0	0	-	-
Cc1cccnc1NC(=S)NCCc1ccccc1	-	0	?	40
CSc1nnc(-c2ccccc2Cl)o1	0	-	0	-
N/C(=N\OC(=O)c1ccc2ccccc2c1)c1ccccn1	0	-	0	0
C=CC(=O)N1C/C(=C/c2ccc(Cl)cc2)C(=O)/C(=C\c2ccc(Cl)cc2)C1	-	-	0	0
O=C(Nc1ccc2c(c1)OCCO2)c1oc2ccccc2c1NC(=O)C1CC1	-	-	0	0
CCC(=O)Nc1ccc2c(c1)C(=O)N(C)[C@H]1CC[C@H](CC(=O)NCc3ccccc3)O[C@H]1CO2	0	0	-	-
Cc1noc(C)c1S(=O)(=O)Nc1ccc2c(c1)C(=O)N([C@H](C)CO)C[C@H](C)[C@@H](CN(C)Cc1ccc3c(c1)OCO3)OCCCC[C@H](C)O2	0	0	-	-
Cc1ccc(NC(=O)c2ccc3ccccc3n2)cc1S(=O)(=O)N(C)C	0	0	119.0	43.2
Cc1ccccc1S(=O)(=O)N1CC[C@@H]2[C@H](CO)N(C)c3ccc(C#Cc4ccc(F)cc4)cc3[C@@H]21	0	0	-	-
